Publication PMC8247328 (British Journal of Clinical Pharmacology, 2020)
Where a SMILES comes first, the peptide text is derived from it. [ ]: non-standard residue; d: D form.

Columns and labels:
[1] = test system: PBMCs; format: cell-based, human; settings: Part 2; 25 mg s.c. once daily; after 27 days
[2] = test system: patients with early stage HD; experiment: Motor assessments and UHDRS; format: in vivo, human; settings: Part 2; 25 mg s.c. once daily 28 d
Summary of the method: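 In Part 2 only, motor and neurocognitive tests were run at the start and 1.5 h after the final subcutaneous dose on day 28. Each parameter was analysed by mixed-model ANCOVA with treatment as fixed factor and baseline as covariate, with no multiplicity adjustment.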

[3] = test system: rats; settings: ischaemia/reperfusion, single dose of 4 mg/kg; cited from earlier work
[4] = test system: SN4741 cells; settings: cultured SN4741 cells exposed to MPTP; cited from earlier work
[5] = test system: patients with early stage HD; experiment: Safety: treatment-emergent adverse events, laboratory, vital signs, ECG; format: in vivo, human
Summary of the method: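 The trial was randomized and placebo-controlled in early HD. Part 1 gave 5, 15 or 25 mg subcutaneously once daily for 7 days (6 active, 2 placebo per cohort). Part 2 re-randomized patients 12:12 to 28 days. Adverse events, vitals, laboratory, ECG and physical examination were recorded on clinic days and at home visits (days 7, 14, 21 in Part 2). Plasma histamine was sampled 15 and 30 min post-dose.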

[6] = test system: peripheral blood mononuclear cells (PBMCs); experiment: Mitochondrial membrane potential of PBMCs; format: in vivo, human; settings: for Mitochondrial membrane potential (Delta psi), contrast vs placebo (95% CI) / Percentage of dysfunctional PMBCs, contrast vs placebo (95% CI): ANCOVA; for Mitochondrial membrane potential (Delta psi), LS mean: PBMCs
Summary of the method: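 Live PBMCs were stained with JC-1 and read by flow cytometry, FL-2 for healthy and FL-1 for dysfunctional mitochondria. A fraction of cells was treated with CCCP as uncoupled positive control, and ΔΨm was calculated from FL2/FL1 ratios ×100. Blood was drawn 1 h before dosing on day 1 and 1.5 h after the final dose on day 7 (Part 1), and 1.5 h post-dose on day 27 (Part 2). Analysis was mixed-model ANCOVA with baseline as covariate.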

[7] = test system: mitochondrial function in the visual cortex; experiment: 31P-MRS of the visual cortex before, during and after visual stimulation; format: in vivo, human; settings: Part 2, 25 mg s.c. once daily 28 d
Summary of the method: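 At 3 T, a 6-cm 31P transmit/receive surface coil was placed over the visual cortex, positioned using a 10-mm water sphere on 1H images. Adiabatic pulse-acquire (TR 2 s, flip 90°) FIDs were collected for 4 min at rest (128 averages), 8 min during visual activation (256) and 8 min after (256). Time-domain fitting with prior knowledge gave PCr/ATP, Pi/PCr, Pi/ATP and pH. Scans ran on day −1 and 1.5 h post-dose on day 27; mixed-model ANCOVA used baseline as covariate.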

[8] = Part 1, 5 mg s.c. once daily 7 d
[9] = Part 1, 5 mg s.c. once daily 7 d, n=6, day 7, 1.5 h post dose
[10] = Part 1, 15 mg s.c. once daily 7 d
[11] = Part 1, 25 mg s.c. once daily 7 d
[12] = Part 2, 25 mg s.c. once daily 28 d
[13] = Part 2, 25 mg s.c. once daily 28 d, n=11, day 27, 1.5 h post dose

N=C(N)NCCC[C@@H](NC(=O)[C@@H](N)Cc1ccccc1)C(=O)N[C@@H](Cc1ccccc1)C(=O)N[C@@H](CCCCN)C(N)=O [SBT‐020, H‐Phe‐D‐Arg‐Phe‐Lys‐NH2] (H-F[dR]FK-NH2)
Effect on ∆Ψm values and half maximal inhibitory concentration values for carvedilol and verapamil [1]: no effect
Effect on motor function [2]: no effect
Infarct size and myocardial lipid peroxidation [3]: significantly reduced
Cell viability and apoptosis [4]: improved cell viability and reduced apoptosis
Overall safety ([5]; 5, 15, 25 mg s.c. once daily 7 d and 25 mg 28 d): safe in all dose levels
Plasma histamine levels ([5]; 15 and 30 minutes after administration): not elevated
Severity of injection site reactions ([5]; Parts 1 and 2, developed within a few minutes of dosing, resolved within the hour): mild
Mitochondrial membrane potential (Delta psi), contrast vs placebo (95% CI) [6, 8]: 263.528 (−1151.3, 1678.31) P = .7001
Percentage of dysfunctional PMBCs, contrast vs placebo (95% CI) [6, 8]: −1.980 (−3.819, −0.141) P = .0363%
Percentage of dysfunctional PMBCs, LS mean [6, 9]: 3.82%
Mitochondrial membrane potential (Delta psi), LS mean [6, 9]: 3162.27
Mitochondrial membrane potential (Delta psi), contrast vs placebo (95% CI) [6, 10]: −16.375 (−1411.2, 1378.48) P = .9806
Percentage of dysfunctional PMBCs, contrast vs placebo (95% CI) [6, 10]: −3.002 (−4.980, −1.025) P = .0051%
Percentage of dysfunctional PMBCs, LS mean ([6]; Part 1, 15 mg s.c. once daily 7 d, n=6, day 7, 1.5 h post dose): 2.80%
Mitochondrial membrane potential (Delta psi), contrast vs placebo (95% CI) [6, 11]: 1513.21 (114.067, 2912.36) P = .0356
Percentage of dysfunctional PMBCs, contrast vs placebo (95% CI) [6, 11]: −2.052 (−3.894, −0.210) P = .0310%
Percentage of dysfunctional PMBCs, LS mean ([6]; Part 1, 25 mg s.c. once daily 7 d, n=6, day 7, 1.5 h post dose): 3.75%
Mean percentage of dysfunctional PBMCs after 7 days of treatment ([6]; Part 1, 5‐mg cohort, baseline mean 3.2): 3.4%
Mean ∆Ψm after 7 days of treatment ([6]; Part 1, 5‐mg cohort, baseline mean 2956): 2948
Mean percentage of dysfunctional PBMCs after 7 days of treatment ([6]; Part 1, 15‐mg cohort, baseline mean 4.3): 3.8%
Mean ∆Ψm after 7 days of treatment ([6]; Part 1, 15‐mg cohort, baseline mean 3,316): 3,282
Mean percentage of dysfunctional PBMCs after 7 days of treatment ([6]; Part 1, 25‐mg cohort, baseline mean 3.2): 3.4%
Mean ∆Ψm after 7 days of treatment ([6]; Part 1, 25‐mg cohort, baseline mean 3715): 5279
Mitochondrial membrane potential (Delta psi), contrast vs placebo (95% CI) [6, 12]: 1065.4 (−495.2, 2626.0) P = .17
Percentage of dysfunctional PMBCs, contrast vs placebo (95% CI) [6, 12]: −0.75 (−3.93, 2.42) P = .62%
Percentage of dysfunctional PMBCs, LS mean [6, 13]: 4.08%
Mitochondrial membrane potential (Delta psi), LS mean [6, 13]: 4090.47
Mean percentage of dysfunctional PBMCs after 28 days of treatment ([6]; Part 2, active group 25 mg, baseline mean 4.6): 4.2%
Mean ∆Ψm after 28 days of treatment ([6]; Part 2, active group 25 mg, baseline mean 3770): 4124
Effect on brain mitochondrial function compared to placebo [7]: No overall statistically significant effect
PCr/ATP after visual stimulation (central 31P‐MRS), contrast vs placebo (95% CI) ([7]; ANCOVA): −0.02 (−0.1, 0.05) P = .57
Pi/ATP after visual stimulation (central 31P‐MRS), contrast vs placebo (95% CI) ([7]; ANCOVA): 0.0073 (−0.0270, 0.0415) P = .6613
Pi/ATP before visual stimulation (central 31P‐MRS), contrast vs placebo (95% CI) ([7]; ANCOVA): −0.002 (−0.02, 0.02) P = .80
Pi/ATP during visual stimulation (central 31P‐MRS), contrast vs placebo (95% CI) ([7]; ANCOVA): −0.004 (−0.02, 0.01) P = .57
Pi/PCr after visual stimulation (central 31P‐MRS), contrast vs placebo (95% CI) ([7]; ANCOVA): 0.02 (−0.02, 0.06) P = .32
Pi/PCr before visual stimulation (central 31P‐MRS), contrast vs placebo (95% CI) ([7]; ANCOVA): 0.0007 (−0.02, 0.02) P = .93
Pi/PCr during visual stimulation (central 31P‐MRS), contrast vs placebo (95% CI) ([7]; ANCOVA): 0.004 (−0.03, 0.03) P = .81
PCr/ATP after visual stimulation (central 31P‐MRS), LS mean ([7]; n=11, day 27): 0.9
PCr/ATP before visual stimulation (central 31P‐MRS), LS mean ([7]; n=11, day 27): 0.8
PCr/ATP during visual stimulation (central 31P‐MRS), LS mean ([7]; n=11, day 27): 0.8
PCr/ATP during‐after visual stimulation (central 31P‐MRS), LS mean ([7]; n=11, day 27): −0.05
PCr/ATP during‐before visual stimulation (central 31P‐MRS), LS mean ([7]; n=11, day 27): −0.03
Pi/ATP after visual stimulation (central 31P‐MRS), LS mean ([7]; n=11, day 27): 0.2
